Legend:
[1] = Antiplatelet activity against New Zealand white rabbit platelets assessed as inhibition of collagen-induced platelet aggregation at 50 ug/mL treated 2 mins before collagen challenge measured after 4 mins by turbidimetric analysis; assay type: functional; conditions: Oryctolagus cuniculus
Procedure, shortened: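 Rabbit washed platelets (EDTA-treated PRP, washed in Ca²⁺-free Tyrode's with BSA, heparin and apyrase at 37 °C for 20 min) were resuspended in 1 mM Ca²⁺ Tyrode's at 2.5 × 10⁸/mL. Compound or DMSO vehicle (final 0.5%) was added for 2 min at 37 °C with 900 rpm stirring before collagen. Read-out was peak transmission increase within 4 min, expressed as inhibition relative to vehicle.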

[2] = Antiplatelet activity against New Zealand white rabbit platelets assessed as inhibition of ADP-induced platelet aggregation at 50 ug/mL treated 2 mins before ADP challenge measured after 4 mins by turbidimetric analysis; assay type: functional; conditions: Oryctolagus cuniculus
Procedure, shortened: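 Washed platelets from ear-vein blood (acid-citrate dextrose), washed in Ca²⁺-free Tyrode's with BSA, heparin and apyrase, resuspended in Tyrode's with 1 mM Ca²⁺ at 2.5 × 10⁸/mL. Stirred at 900 rpm, preincubated 2 min at 37 °C with compound or vehicle (DMSO, final 0.5%), then challenged with 20 μM ADP. Maximal light-transmission rise within 4 min; inhibition computed versus vehicle.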

cells [3] = conditions: Oryctolagus cuniculus, New Zealand white, Platelet, read-out: INH
cells [4] = conditions: Oryctolagus cuniculus, New Zealand white, Platelet, read-out: INH; remark: listed apart in the source

SMILES | inhibition at 50 µg/mL [1] [%] | inhibition at 50 µg/mL [2] [%] | inhibition at 9.6 µg/mL (cells [3]) [%] | inhibition at 9.6 µg/mL (cells [4]) [%]
COc1cccc(/C=C/C(=O)c2ccc(OCC=C(C)C)cc2O)c1OC | 19.7 | 21.3 | – | –
COc1ccc(/C=C/C(=O)c2ccc(OCC=C(C)C)cc2O)c(OC)c1OC | 12.6 | 21.4 | – | –
COc1ccc(/C=C/C(=O)c2ccc(OCC=C(C)C)cc2O)cc1OC | 10.3 | 24.3 | – | –
COc1cc(/C=C/C(=O)c2ccc(OCC=C(C)C)cc2O)cc(OC)c1OC | 7.9 | 27.1 | – | –
Cc1ccc(/C=C/C(=O)c2ccc(O)c(CN3CCOCC3)c2)o1 | 0 | 12.8 | – | –
COc1ccc(/C=C/C(=O)c2ccc(C)cc2)c(CN2CCOCC2)c1O | 57.6 | 99.3 | – | –
COc1ccc(/C=C/C(=O)c2ccc(OCC=C(C)C)cc2O)cc1O | 13.4 | 23 | – | –
COc1cc(OC)c(OC)cc1/C=C/C(=O)c1ccc(OCC=C(C)C)cc1O | 4 | 15.7 | – | –
COc1ccc(/C=C/C(=O)c2ccc(OCC=C(C)C)cc2O)c(OC)c1 | 39.2 | 42.7 | – | –
COc1ccc(OC)c(/C=C/C(=O)c2ccc(OCC=C(C)C)cc2O)c1 | 14.9 | 22.8 | – | –
COc1cc(/C=C/C(=O)c2ccc(OCC=C(C)C)cc2O)cc(OC)c1 | 8.7 | 20.7 | – | –
CC(C)=CCOc1ccc(C(=O)/C=C/c2ccc3c(c2)OCO3)c(O)c1 | 17.3 | 20 | – | –
C=CCOc1ccc(C(=O)/C=C/c2ccc(OC)c(OC)c2OC)c(O)c1 | 14.9 | 26.4 | – | –
C=CCOc1ccc(C(=O)/C=C/c2cccc(OC)c2OC)c(O)c1 | 44.7 | 30.8 | – | –
C=CCOc1ccc(C(=O)/C=C/c2ccc3c(c2)OCO3)c(O)c1 | 7.9 | 21.4 | – | –
C=CCOc1ccc(C(=O)/C=C/c2cc(OC)ccc2OC)c(O)c1 | 57.2 | 33.6 | – | –
C=CCOc1ccc(C(=O)/C=C/c2ccc(OC)cc2)c(O)c1 | 5.5 | 24.9 | – | –
C=CCOc1ccc(C(=O)/C=C/c2ccc(OC)cc2OC)c(O)c1 | 53.4 | 35.2 | – | –
C=CCOc1ccc(C(=O)/C=C/c2cc(OC)c(OC)c(OC)c2)c(O)c1 | 43.2 | 70.4 | – | –
C=CCOc1ccc(C(=O)/C=C/c2cc(OC)c(OC)cc2OC)c(O)c1 | 0 | 21.6 | – | –
C=CCOc1ccc(C(=O)/C=C/c2cc(OC)cc(OC)c2)c(O)c1 | 13.4 | 30.8 | – | –

SMILES | inhibition at 50 µg/mL [1] [%] | inhibition at 50 µg/mL [2] [%] | inhibition at 9.6 µg/mL (cells [3]) [%] | inhibition at 9.6 µg/mL (cells [4]) [%]
C=CCOc1ccc(C(=O)/C=C/c2ccccc2)c(O)c1 | 6.3 | 25.6 | – | –
Cc1ccsc1/C=C/C(=O)c1ccc(O)c(CN2CCOCC2)c1 | 12.5 | 21.4 | – | –
CCOc1cc(O)c(C(=O)/C=C/c2ccco2)cc1CN1CCOCC1 | 0 | 22.5 | – | –
CCOc1cc(O)c(C(=O)/C=C/c2ccccn2)cc1CN1CCOCC1 | 43 | 100 | – | –
COc1ccc(/C=C/C(=O)c2cccc(C)c2)c(CN2CCOCC2)c1O | 78 | 100 | – | –
COc1ccc(/C=C/C(=O)c2cccs2)c(CN2CCCCC2)c1O | 95.2 | 100 | – | –
O=C(/C=C/c1ccccn1)c1ccc(O)c(CN2CCOCC2)c1 | 63.5 | 99.3 | – | –
Cc1ccsc1/C=C/C(=O)c1cc(CN2CCOCC2)c(O)c(CN2CCOCC2)c1 | 50 | 24.9 | – | –
COc1ccc(/C=C/C(=O)c2cccnc2)c(CN2CCCCC2)c1O | 98.4 | 100 | – | –
O=C(/C=C/c1ccccn1)c1ccc(CN2CCOCC2)c(O)c1 | 98.4 | 100 | – | –
O=C(/C=C/c1ccncc1)c1ccc(CN2CCOCC2)c(O)c1 | 100 | 100 | – | –
O=C(/C=C/c1ccccc1)c1cccc(O)c1CN1CCOCC1 | 89.8 | 100 | – | –
O=C(/C=C/c1ccccn1)c1ccc(CN2CCOCC2)c(O)c1CN1CCOCC1 | 100 | 100 | – | –
O=C(/C=C/c1ccccn1)c1ccc(O)c(CN2CCOCC2)c1O | 12.5 | 100 | – | –
COc1ccc(C(=O)/C=C/c2ccccn2)c(O)c1CN1CCOCC1 | 93.7 | 100 | – | –
CC(C)Oc1ccc(C(=O)/C=C/c2cccs2)c(O)c1CN1CCOCC1 | 3.2 | 29 | – | –
O=C(/C=C/c1cccs1)c1cccc(O)c1CN1CCOCC1 | 83.5 | 100 | – | –
COc1cc(O)c(C(=O)/C=C/c2cccs2)cc1CN1CCOCC1 | 11.1 | 26.4 | – | –
COc1cc(O)c(C(=O)/C=C/c2ccco2)cc1CN1CCOCC1 | 19.7 | 17.2 | – | –
COc1cc(O)c(C(=O)/C=C/c2cccnc2)cc1CN1CCOCC1 | 96.1 | 100 | – | –
O=C(/C=C/c1ccccc1)c1ccc(O)c(CN2CCOCC2)c1 | 20.3 | 34.2 | – | –

SMILES | inhibition at 50 µg/mL [1] [%] | inhibition at 50 µg/mL [2] [%] | inhibition at 9.6 µg/mL (cells [3]) [%] | inhibition at 9.6 µg/mL (cells [4]) [%]
O=C(/C=C/c1ccco1)c1ccc(O)c(CN2CCOCC2)c1 | 4.7 | 18.4 | – | –
O=C(/C=C/c1cccs1)c1ccc(O)c(CN2CCOCC2)c1 | 25 | 23.4 | – | –
CCOc1cc(O)c(C(=O)/C=C/c2sccc2C)cc1CN1CCOCC1 | 0 | 32.3 | – | –
CCOc1cc(O)c(C(=O)/C=C/c2cccnc2)cc1CN1CCOCC1 | 46.9 | 100 | – | –
COc1cc(O)c(C(=O)/C=C/c2ccccc2)cc1CN1CCOCC1 | 29.2 | 97.2 | – | –
CC(C)Oc1cc(O)c(C(=O)/C=C/c2cccs2)cc1CN1CCOCC1 | 0 | 23.4 | – | –
CCOc1cc(O)c(C(=O)/C=C/c2ccc(C)o2)cc1CN1CCOCC1 | 0 | 16.5 | – | –
O=C(/C=C/c1ccccn1)c1cc(CN2CCOCC2)c(O)c(CN2CCOCC2)c1 | 78.6 | 100 | – | –
CC(C)=CCOc1ccc(C(=O)/C=C/c2sccc2C)c(O)c1CN1CCOCC1 | 11.1 | 14.2 | – | –
O=C(/C=C/c1cccnc1)c1ccc(CN2CCOCC2)c(O)c1 | 95.3 | 100 | – | –
Cc1ccsc1/C=C/C(=O)c1cccc(O)c1CN1CCOCC1 | 65.5 | 79.1 | – | –
COc1ccc(/C=C/C(=O)c2cc(CN3CCOCC3)c(OC)cc2O)cc1 | 7.1 | 36.7 | – | –
COc1ccc(/C=C/C(=O)c2ccco2)c(CN2CCCCC2)c1O | 93.7 | 100 | – | –
O=C(/C=C/c1cccnc1)c1ccc(O)c(CN2CCOCC2)c1 | 56.4 | 100 | – | –
CCOc1cc(O)c(C(=O)/C=C/c2ccccc2)cc1CN1CCOCC1 | 2.3 | 39.3 | – | –
O=C(/C=C/c1ccncc1)c1ccc(O)c(CN2CCOCC2)c1 | 79.4 | 100 | – | –
O=C(/C=C/c1ccco1)c1cccc(O)c1CN1CCOCC1 | 60.8 | 100 | – | –
COc1ccc(/C=C/C(=O)c2ccc(OCC=C(C)C)cc2O)cc1 | 17.3 | 25.7 | – | –
COC(=O)[C@H](c1ccccc1Cl)N1CCc2sccc2C1 [CLOPIDOGREL] | – | – | 3.5 | 85.2
CC(C)=CCOc1ccc(C(=O)/C=C/c2ccccc2)c(O)c1 [CORDOIN] | 6.3 | 16.4 | – | –
